Experimental data: ChEMBL document CHEMBL3297689, “Phenylalanine-Based Inactivator of AKT Kinase: Design, Synthesis, and Biological Evaluation” (ACS Med Chem Lett, 2014)
Calls of active or inactive are those of the source. No cut-off for these calls is given here. Where a SMILES comes first, the peptide text is derived from it. [ ]: non-standard residue; d: D form. NMeV = CN[C@H](C(=O)O)C(C)C; GABA = NCCCC(=O)O

Tests used:
[1] = target: T1, RAC-alpha serine/threonine-protein kinase (Homo sapiens, UniProt P31749); test: Inhibition of AKT1 (unknown origin) after 1 hr by Z'-LYTE kinase assay in presence of 75 uM ATP
[2] = system: NCI-H460; test: Growth inhibition of human NCI-H460 cells after 72 hrs by coulter counter method; type: functional, cell-based; conditions: NCI-H460, 72 h
[3] = Growth inhibition of human HCT116 cells after 72 hrs by coulter counter method; type: functional, cell-based; conditions: HCT-116, 72 h
[4] = target: Protein kinase C theta type (Homo sapiens) (UniProt Q04759); test: Inhibition of PKCtheta (unknown origin) at 1 uM in presence of 100 uM ATP
[5] = target: Hepatocyte growth factor receptor (Homo sapiens) (UniProt P08581); test: Inhibition of MET (unknown origin) at 1 uM in presence of 100 uM ATP
[6] = target: Aurora kinase A (Homo sapiens) (UniProt O14965); test: Inhibition of AURKA (unknown origin) at 1 uM in presence of 100 uM ATP
[7] = target: Maternal embryonic leucine zipper kinase (Homo sapiens) (UniProt Q14680); test: Inhibition of MELK (unknown origin) at 1 uM in presence of 100 uM ATP
[8] = target: Mitogen-activated protein kinase kinase kinase kinase 5 (Homo sapiens) (UniProt Q9Y4K4); test: Inhibition of MAP4K5 (unknown origin) at 1 uM in presence of 100 uM ATP
[9] = target: Tyrosine-protein kinase CSK (Homo sapiens) (UniProt P41240); test: Inhibition of CSK (unknown origin) at 1 uM in presence of 100 uM ATP
[10] = Selectivity index, ratio of IC50 for human HCT116 cells to IC50 for recombinant AKT (unknown origin); set-up: species or system HCT-116
[11] = target: Tyrosine-protein kinase Lyn (Homo sapiens) (UniProt P07948); test: Inhibition of LYN A (unknown origin) at 1 uM in presence of 100 uM ATP
[12] = target: MAP kinase-interacting serine/threonine-protein kinase 1 (Homo sapiens) (UniProt Q9BUB5); test: Inhibition of MKNK1 (unknown origin) at 1 uM in presence of 100 uM ATP
[13] = target: cAMP-dependent protein kinase catalytic subunit PRKX (Homo sapiens) (UniProt P51817); test: Inhibition of PRKX (unknown origin) at 1 uM in presence of 100 uM ATP
[14] = target: AMP-activated protein kinase, AMPK (Homo sapiens) (UniProt P54646+O43741+P54619+Q9UGJ0+Q9Y478+Q13131+Q9UGI9); test: Inhibition of AMPKalpha1/beta1/gamma1 (unknown origin) at 1 uM in presence of 100 uM ATP; type: protein-complex assay
[15] = target: Serine/threonine-protein kinase Chk1 (Homo sapiens) (UniProt O14757); test: Inhibition of CHK1 (unknown origin) at 1 uM in presence of 100 uM ATP
[16] = target: Dual specificity mitogen-activated protein kinase kinase 1 (Homo sapiens) (UniProt Q02750); test: Inhibition of MEK1 (unknown origin) at 1 uM in presence of 100 uM ATP
[17] = target: Serine/threonine-protein kinase Sgk1 (Homo sapiens) (UniProt O00141); test: Inhibition of SGK1 (unknown origin) at 1 uM in presence of 100 uM ATP
[18] = Inhibition of PKAalpha (unknown origin) after 1 hr by Z'-LYTE kinase assay in presence of 4 uM ATP; set-up: species or system Homo sapiens
Method in brief: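 Z′-LYTE FRET assay measuring phosphorylation of a peptide substrate by recombinant kinase, independent of mechanism. IC50 is the average of three independent experiments, with 95% confidence intervals.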

[19] = target: Tyrosine-protein kinase ABL1 (Homo sapiens) (UniProt P00519); test: Inhibition of ABL1 (unknown origin) at 1 uM in presence of 100 uM ATP
[20] = target: Vascular endothelial growth factor receptor 2 (Homo sapiens) (UniProt P35968); test: Inhibition of VEGFR2 (unknown origin) at 1 uM in presence of 100 uM ATP
[21] = Selectivity index, ratio of IC50 for human NCI-H460 cells to IC50 for recombinant AKT (unknown origin)
[22] = target: T1, RAC-alpha serine/threonine-protein kinase; test: Irreversible inhibition of AKT1 (unknown origin) Z'-LYTE kinase assay in presence of ATP; conditions: TDE = time-dependent effect
Method in brief: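 Recombinant AKT1 activity read by the FRET-based Z′-LYTE kit, which measures phosphorylation of a peptide substrate. […] IC50 values are averages of three independent experiments with 95% confidence intervals.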

[23] = target: Platelet-derived growth factor receptor alpha (Homo sapiens) (UniProt P16234); test: Inhibition of PDGFRA (unknown origin) at 1 uM in presence of 100 uM ATP
[24] = target: Focal adhesion kinase 1 (Homo sapiens) (UniProt Q05397); test: Inhibition of PTK2 (unknown origin) at 1 uM in presence of 100 uM ATP
[25] = target: MAP kinase-activated protein kinase 2 (Homo sapiens) (UniProt P49137); test: Inhibition of MAPKAPK2 (unknown origin) at 1 uM in presence of 100 uM ATP
[26] = target: T1, RAC-alpha serine/threonine-protein kinase; test: Inhibition of AKT1 (unknown origin) at 1 uM in presence of 100 uM ATP
[27] = target: Protein kinase C alpha type (Homo sapiens) (UniProt P17252); test: Inhibition of PKCalpha (unknown origin) at 1 uM in presence of 100 uM ATP
[28] = target: Ribosomal protein S6 kinase alpha-5 (Homo sapiens) (UniProt O75582); test: Inhibition of MSK1 (unknown origin) at 1 uM in presence of 100 uM ATP
[29] = target: Proto-oncogene tyrosine-protein kinase Src (Homo sapiens) (UniProt P12931); test: Inhibition of SRC (unknown origin) at 1 uM in presence of 100 uM ATP
[30] = target: Tyrosine-protein kinase SYK (Homo sapiens) (UniProt P43405); test: Inhibition of SYK (unknown origin) at 1 uM in presence of 100 uM ATP
[31] = target: Serine/threonine-protein kinase MARK1 (Homo sapiens) (UniProt Q9P0L2); test: Inhibition of MARK1 (unknown origin) at 1 uM in presence of 100 uM ATP
[32] = target: CDK2/Cyclin A2 (Homo sapiens) (UniProt P24941+P20248); test: Inhibition of CDK2/cyclinA (unknown origin) at 1 uM in presence of 100 uM ATP; type: protein-complex assay
[33] = target: 3-phosphoinositide-dependent protein kinase 1 (Homo sapiens) (UniProt O15530); test: Inhibition of PDK1 (unknown origin) at 1 uM in presence of 100 uM ATP
[34] = target: Receptor tyrosine-protein kinase erbB-4 (Homo sapiens) (UniProt Q15303); test: Inhibition of ERBB4 (unknown origin) at 1 uM in presence of 100 uM ATP
[35] = target: Testis-specific serine/threonine-protein kinase 1 (Homo sapiens) (UniProt Q9BXA7); test: Inhibition of TSSK1 (unknown origin) at 1 uM in presence of 100 uM ATP
[36] = organism: Homo sapiens; test: Selectivity for AKT1 (unknown origin) over PKAalpha (unknown origin)
Method in brief: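 Selectivity is the PKAα IC50 divided by the AKT1 IC50. Both IC50s were measured in the FRET-based Z′-LYTE peptide-phosphorylation assay.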

[37] = target: Ribosomal protein S6 kinase beta-1 (Homo sapiens) (UniProt P23443); test: Inhibition of p70S6K (unknown origin) at 1 uM in presence of 100 uM ATP
[38] = target: Epidermal growth factor receptor (Homo sapiens) (UniProt P00533); test: Inhibition of EGFR (unknown origin) at 1 uM in presence of 100 uM ATP
[39] = target: Calcium/calmodulin-dependent protein kinase type IV (Homo sapiens) (UniProt Q16566); test: Inhibition of CAMK-4 (unknown origin) at 1 uM in presence of 100 uM ATP
[40] = target: Vascular endothelial growth factor receptor 1 (Homo sapiens) (UniProt P17948); test: Inhibition of FLT1 (unknown origin) at 1 uM in presence of 100 uM ATP
[41] = target: cGMP-dependent protein kinase 1 (Homo sapiens) (UniProt Q13976); test: Inhibition of PRKG1 (unknown origin) at 1 uM in presence of 100 uM ATP
[42] = organism: Homo sapiens; test: Inhibition of PKAalpha (unknown origin) at 1 uM in presence of 100 uM ATP
[43] = target: Serine/threonine-protein kinase PLK1 (Homo sapiens) (UniProt P53350); test: Inhibition of PLK1 (unknown origin) at 1 uM in presence of 100 uM ATP
[44] = target: Mitogen-activated protein kinase 14 (Homo sapiens) (UniProt Q16539); test: Inhibition of MAPK14 (unknown origin) at 1 uM in presence of 100 uM ATP
[45] = target: Cyclin-dependent kinase 1/cyclin B1 (Homo sapiens) (UniProt P06493+P14635); test: Inhibition of CDK1/cyclinB (unknown origin) at 1 uM in presence of 100 uM ATP; type: protein-complex assay
[46] = target: Calcium/calmodulin-dependent protein kinase type 1D (Homo sapiens) (UniProt Q8IU85); test: Inhibition of CAMK1D (unknown origin) at 1 uM in presence of 100 uM ATP
[47] = target: Mitogen-activated protein kinase 3 (Homo sapiens) (UniProt P27361); test: Inhibition of MAPK3 (unknown origin) at 1 uM in presence of 100 uM ATP
[48] = target: PAS domain-containing serine/threonine-protein kinase (Homo sapiens) (UniProt Q96RG2); test: Inhibition of PASK (unknown origin) at 1 uM in presence of 100 uM ATP
[49] = target: Ribosomal protein S6 kinase alpha-1 (Homo sapiens) (UniProt Q15418); test: Inhibition of RSK1 (unknown origin) at 1 uM in presence of 100 uM ATP
[50] = target: Mitogen-activated protein kinase 1 (Homo sapiens) (UniProt P28482); test: Inhibition of MAPK1 (unknown origin) at 1 uM in presence of 100 uM ATP
[51] = target: 5'-AMP-activated protein kinase catalytic subunit alpha-1 (Homo sapiens) (UniProt Q13131); test: Inhibition of AMPKalpha1 (unknown origin) at 1 uM in presence of 100 uM ATP
[52] = target: Serine/threonine-protein kinase Chk2 (Homo sapiens) (UniProt O96017); test: Inhibition of CHK2 (unknown origin) at 1 uM in presence of 100 uM ATP
[53] = target: T1, RAC-alpha serine/threonine-protein kinase; test: Binding affinity to AKT1 (unknown origin) assessed as covalent modification at Cys310 residue by mass spectrometry
[54] = target: T1, RAC-alpha serine/threonine-protein kinase; test: Inhibition of AKT1 (unknown origin) after 30 mins by scintillation counting analysis in presence of 100 uM ATP

T1 sequence (P31749 whole entry): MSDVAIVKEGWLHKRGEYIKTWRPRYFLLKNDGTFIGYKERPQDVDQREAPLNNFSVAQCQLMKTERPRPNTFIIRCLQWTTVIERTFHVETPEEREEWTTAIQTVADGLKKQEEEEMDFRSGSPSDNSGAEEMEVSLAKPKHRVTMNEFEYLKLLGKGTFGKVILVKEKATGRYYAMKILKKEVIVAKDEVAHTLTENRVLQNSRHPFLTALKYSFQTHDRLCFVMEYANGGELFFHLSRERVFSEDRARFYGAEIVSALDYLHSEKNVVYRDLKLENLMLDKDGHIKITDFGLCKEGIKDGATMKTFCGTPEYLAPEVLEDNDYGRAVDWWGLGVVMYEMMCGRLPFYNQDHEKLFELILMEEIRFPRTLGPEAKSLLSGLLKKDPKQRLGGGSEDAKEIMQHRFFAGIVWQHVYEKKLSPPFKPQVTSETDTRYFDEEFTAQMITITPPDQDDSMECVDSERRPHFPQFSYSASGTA
Sequence of Proto-oncogene tyrosine-protein kinase Src (Homo sapiens) (P12931 2-536 limits assumed): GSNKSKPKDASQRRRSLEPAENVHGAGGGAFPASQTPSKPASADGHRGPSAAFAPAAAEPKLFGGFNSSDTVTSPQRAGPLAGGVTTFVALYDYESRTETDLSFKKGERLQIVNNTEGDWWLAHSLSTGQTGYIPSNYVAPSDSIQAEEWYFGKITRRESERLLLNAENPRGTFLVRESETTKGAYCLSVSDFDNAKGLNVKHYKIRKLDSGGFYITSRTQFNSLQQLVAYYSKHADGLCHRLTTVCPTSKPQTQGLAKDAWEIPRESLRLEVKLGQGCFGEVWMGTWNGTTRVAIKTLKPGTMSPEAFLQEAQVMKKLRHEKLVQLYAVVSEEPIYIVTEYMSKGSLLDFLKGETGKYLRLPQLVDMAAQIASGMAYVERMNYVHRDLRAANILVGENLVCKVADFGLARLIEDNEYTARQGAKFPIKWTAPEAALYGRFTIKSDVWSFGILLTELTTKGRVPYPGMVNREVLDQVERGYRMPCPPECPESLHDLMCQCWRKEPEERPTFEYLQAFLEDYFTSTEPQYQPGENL
Sequence of MAP kinase-activated protein kinase 2 (Homo sapiens) (P49137 whole entry, looked up): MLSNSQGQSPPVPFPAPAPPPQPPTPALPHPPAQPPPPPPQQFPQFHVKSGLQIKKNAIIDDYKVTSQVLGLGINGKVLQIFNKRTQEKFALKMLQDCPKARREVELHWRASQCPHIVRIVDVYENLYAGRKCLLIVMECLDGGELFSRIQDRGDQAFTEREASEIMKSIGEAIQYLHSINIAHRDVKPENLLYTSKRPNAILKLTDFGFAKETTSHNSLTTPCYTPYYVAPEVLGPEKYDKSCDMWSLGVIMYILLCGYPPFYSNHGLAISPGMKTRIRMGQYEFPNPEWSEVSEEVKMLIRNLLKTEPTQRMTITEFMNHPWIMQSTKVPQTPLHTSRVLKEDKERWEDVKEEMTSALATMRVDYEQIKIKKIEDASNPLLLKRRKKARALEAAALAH
Sequence of Maternal embryonic leucine zipper kinase (Homo sapiens) (Q14680 whole entry, looked up): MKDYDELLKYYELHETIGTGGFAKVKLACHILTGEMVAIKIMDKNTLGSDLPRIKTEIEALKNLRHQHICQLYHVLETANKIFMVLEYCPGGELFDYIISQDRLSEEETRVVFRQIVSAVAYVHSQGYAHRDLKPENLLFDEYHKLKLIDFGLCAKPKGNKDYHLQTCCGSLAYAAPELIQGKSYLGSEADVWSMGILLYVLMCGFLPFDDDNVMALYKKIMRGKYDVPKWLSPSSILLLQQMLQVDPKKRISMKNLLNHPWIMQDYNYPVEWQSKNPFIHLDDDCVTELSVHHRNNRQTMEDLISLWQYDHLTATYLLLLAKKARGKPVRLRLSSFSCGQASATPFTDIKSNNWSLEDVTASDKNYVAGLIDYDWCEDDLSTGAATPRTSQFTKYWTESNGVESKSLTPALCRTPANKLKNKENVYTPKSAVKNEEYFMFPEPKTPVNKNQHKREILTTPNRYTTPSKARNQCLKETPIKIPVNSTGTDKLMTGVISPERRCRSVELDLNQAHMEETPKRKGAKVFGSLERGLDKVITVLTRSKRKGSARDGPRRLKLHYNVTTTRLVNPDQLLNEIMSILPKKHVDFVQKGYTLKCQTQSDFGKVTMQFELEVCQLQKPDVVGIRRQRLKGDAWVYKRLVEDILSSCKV
Sequence of cGMP-dependent protein kinase 1 (Homo sapiens) (Q13976 whole entry): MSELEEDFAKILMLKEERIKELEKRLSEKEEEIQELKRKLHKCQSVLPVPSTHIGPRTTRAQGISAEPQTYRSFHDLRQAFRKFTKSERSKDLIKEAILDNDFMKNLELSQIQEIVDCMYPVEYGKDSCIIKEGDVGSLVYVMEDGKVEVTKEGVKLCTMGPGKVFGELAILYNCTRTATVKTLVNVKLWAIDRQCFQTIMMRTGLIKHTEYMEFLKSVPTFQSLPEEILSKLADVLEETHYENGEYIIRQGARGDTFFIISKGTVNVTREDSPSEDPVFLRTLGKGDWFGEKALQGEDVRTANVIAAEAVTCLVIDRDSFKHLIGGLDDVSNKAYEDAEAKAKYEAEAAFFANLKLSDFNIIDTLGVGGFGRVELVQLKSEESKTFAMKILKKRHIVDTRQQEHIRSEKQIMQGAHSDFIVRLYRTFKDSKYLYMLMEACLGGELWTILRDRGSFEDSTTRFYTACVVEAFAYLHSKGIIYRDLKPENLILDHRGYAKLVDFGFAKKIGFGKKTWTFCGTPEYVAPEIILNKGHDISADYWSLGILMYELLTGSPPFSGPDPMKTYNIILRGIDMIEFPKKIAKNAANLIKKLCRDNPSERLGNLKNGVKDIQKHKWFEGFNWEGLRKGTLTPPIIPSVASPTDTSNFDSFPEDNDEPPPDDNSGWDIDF
Sequence of Focal adhesion kinase 1 (Homo sapiens) (Q05397 2-1052 limits assumed): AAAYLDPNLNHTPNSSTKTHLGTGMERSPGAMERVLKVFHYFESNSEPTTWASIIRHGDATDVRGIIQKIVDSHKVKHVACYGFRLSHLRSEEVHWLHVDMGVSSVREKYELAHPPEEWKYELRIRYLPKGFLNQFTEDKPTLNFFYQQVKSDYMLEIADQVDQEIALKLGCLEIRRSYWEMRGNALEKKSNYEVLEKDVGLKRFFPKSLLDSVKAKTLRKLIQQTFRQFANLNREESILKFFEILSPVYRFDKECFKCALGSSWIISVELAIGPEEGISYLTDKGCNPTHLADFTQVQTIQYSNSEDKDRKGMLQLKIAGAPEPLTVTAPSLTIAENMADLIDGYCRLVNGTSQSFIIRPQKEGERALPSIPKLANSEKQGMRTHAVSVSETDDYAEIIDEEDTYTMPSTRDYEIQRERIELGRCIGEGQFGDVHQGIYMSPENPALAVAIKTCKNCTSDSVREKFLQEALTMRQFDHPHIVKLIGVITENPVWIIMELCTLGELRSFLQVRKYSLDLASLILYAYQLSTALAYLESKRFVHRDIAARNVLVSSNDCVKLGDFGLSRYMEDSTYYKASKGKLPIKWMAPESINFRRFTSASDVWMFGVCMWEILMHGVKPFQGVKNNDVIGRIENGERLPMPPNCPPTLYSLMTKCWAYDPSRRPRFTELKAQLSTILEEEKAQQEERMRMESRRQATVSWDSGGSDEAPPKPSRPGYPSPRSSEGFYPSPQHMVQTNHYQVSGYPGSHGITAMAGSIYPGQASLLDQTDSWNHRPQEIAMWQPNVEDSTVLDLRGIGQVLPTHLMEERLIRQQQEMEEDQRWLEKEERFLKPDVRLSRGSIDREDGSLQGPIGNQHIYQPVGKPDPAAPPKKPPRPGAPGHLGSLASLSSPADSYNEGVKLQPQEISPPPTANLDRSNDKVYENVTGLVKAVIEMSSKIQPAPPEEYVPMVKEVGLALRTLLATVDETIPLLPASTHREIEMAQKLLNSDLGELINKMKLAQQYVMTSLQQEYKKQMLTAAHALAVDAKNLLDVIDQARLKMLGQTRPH
Sequence of Serine/threonine-protein kinase Chk1 (Homo sapiens) (O14757 whole entry): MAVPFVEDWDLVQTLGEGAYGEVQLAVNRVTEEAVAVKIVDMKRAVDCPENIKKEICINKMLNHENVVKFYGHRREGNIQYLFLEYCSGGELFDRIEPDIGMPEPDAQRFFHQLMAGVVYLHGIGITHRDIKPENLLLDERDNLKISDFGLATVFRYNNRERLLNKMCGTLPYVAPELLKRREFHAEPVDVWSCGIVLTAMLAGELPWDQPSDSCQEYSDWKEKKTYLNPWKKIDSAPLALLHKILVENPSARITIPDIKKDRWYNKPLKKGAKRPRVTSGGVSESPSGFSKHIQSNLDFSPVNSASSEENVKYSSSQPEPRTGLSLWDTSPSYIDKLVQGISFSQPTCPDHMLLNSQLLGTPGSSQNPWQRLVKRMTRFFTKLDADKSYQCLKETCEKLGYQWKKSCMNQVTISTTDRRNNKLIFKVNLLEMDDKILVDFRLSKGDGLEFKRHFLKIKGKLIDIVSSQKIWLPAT
Sequence of cAMP-dependent protein kinase catalytic subunit PRKX (Homo sapiens) (P51817 whole entry): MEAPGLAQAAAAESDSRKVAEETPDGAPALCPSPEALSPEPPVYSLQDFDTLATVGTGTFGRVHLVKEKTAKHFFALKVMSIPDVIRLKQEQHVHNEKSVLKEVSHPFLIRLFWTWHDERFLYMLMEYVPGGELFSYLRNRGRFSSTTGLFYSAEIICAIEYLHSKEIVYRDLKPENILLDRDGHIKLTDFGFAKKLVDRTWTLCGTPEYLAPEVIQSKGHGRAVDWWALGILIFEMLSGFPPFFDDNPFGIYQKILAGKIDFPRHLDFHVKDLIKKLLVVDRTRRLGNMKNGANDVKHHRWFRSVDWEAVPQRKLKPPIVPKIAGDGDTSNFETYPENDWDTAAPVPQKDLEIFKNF
Sequence of Mitogen-activated protein kinase 1 (Homo sapiens) (P28482 whole entry): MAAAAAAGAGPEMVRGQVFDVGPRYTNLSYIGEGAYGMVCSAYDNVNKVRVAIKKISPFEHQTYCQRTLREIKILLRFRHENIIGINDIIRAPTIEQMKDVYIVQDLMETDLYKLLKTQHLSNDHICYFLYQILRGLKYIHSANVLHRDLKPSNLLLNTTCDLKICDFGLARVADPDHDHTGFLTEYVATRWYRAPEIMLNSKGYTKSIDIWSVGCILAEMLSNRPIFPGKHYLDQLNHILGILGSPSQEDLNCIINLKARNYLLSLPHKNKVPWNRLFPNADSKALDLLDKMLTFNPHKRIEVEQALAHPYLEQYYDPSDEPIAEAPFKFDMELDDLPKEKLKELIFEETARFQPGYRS

CC(C)(C)OC(=O)N[C@@H](Cc1ccccc1)C(=O)NCCCl
IC50 [1]: > 100 µM

C=CC(=O)N(Cc1ccccc1)NC(=O)OC(C)(C)C
IC50 [1]: > 100 µM

CCC(=O)[C@H](Cc1ccccc1)NC(=O)OC(C)(C)C
IC50 [2]: > 100 µM
IC50 [3]: > 100 µM
IC50 [1]: > 100 µM

NC1(c2ccc(-c3nc4ccn5c(=O)[nH]nc5c4cc3-c3ccccc3)cc2)CCC1 [MK-2206]
IC50 [2]: 5.4 µM
IC50 [3]: 7.5 µM

C=CC(=O)[C@H](Cc1ccccc1)NC(=O)OC(C)(C)C
inhibition [4]: 3%
inhibition [5]: 11%
inhibition [6]: 35%
inhibition [7]: 62%
inhibition [8]: 22%
inhibition [9]: 8%
Ratio IC50 [10]: 37
inhibition [11]: 5%
inhibition [12]: 2%
inhibition [13]: -1%
inhibition [14]: 46%
inhibition [15]: 5%
inhibition [16]: 5%
inhibition [17]: 34%
IC50 [18]: 52.6 µM
inhibition [19]: 13%
inhibition [20]: -6%
Ratio IC50 [21]: 39
inhibition [22]: tde
inhibition [23]: 0%
inhibition [24]: -4%
IC50 [2]: 22.9 µM
inhibition [25]: -7%
inhibition [26]: 50%
inhibition [27]: 18%
inhibition [28]: 10%
inhibition [29]: -4%
inhibition [30]: -1%
inhibition [31]: 4%
inhibition [32]: 3%
inhibition [33]: 15%
inhibition [34]: 9%
IC50 [3]: 21.5 µM
inhibition [35]: -1%
Selectivity ratio [36]: 90
inhibition [37]: 14%
inhibition [38]: -2%
inhibition [39]: 50%
inhibition [40]: 2%
inhibition [41]: -4%
inhibition [42]: -10%
inhibition [43]: 10%
inhibition [44]: 17%
inhibition [45]: 9%
inhibition [46]: 36%
inhibition [47]: 8%
inhibition [48]: 19%
inhibition [49]: 5%
IC50 [1]: 0.58 µM
inhibition [50]: 15%
inhibition [51]: 46%
inhibition [52]: 46%

CC(C)(C)OC(=O)NN(Cc1ccccc1)C(=O)CBr
IC50 [1]: 24.7 µM

CCn1c(-c2nonc2N)nc2c(C#CC(C)(C)O)ncc(OC[C@H]3CCCNC3)c21 [GSK-690693]
IC50 [2]: 5.4 µM
IC50 [3]: 8.2 µM

CC(C)(C)OC(=O)N[C@@H](Cc1ccccc1)C(=O)NCCI
IC50 [1]: > 100 µM

CC(C)(C)OC(=O)NN(Cc1ccccc1)C(=O)CCl
IC50 [1]: > 100 µM

CC(C)(C)OC(=O)N[C@@H](Cc1ccccc1)C(=O)NCCN1C(=O)C=CC1=O
IC50 [1]: 4.48 µM

C=CC(=O)[C@H](Cc1ccccc1)NC(=O)OCc1cn(CCCCCCNC(=S)Nc2ccc(-c3c4ccc(=O)cc-4oc4cc(O)ccc34)c(C(=O)O)c2)nn1
Activity [53]: Active

CC(C)(C)OC(=O)NN(Cc1ccccc1)C(=O)CN1C(=O)C=CC1=O
IC50 [1]: 4.68 µM

CC(C)(C)OC(=O)NN(Cc1ccccc1)C(=O)CI
IC50 [1]: 16.1 µM

COC[C@H](NC(=O)[C@H](Cc1ccc(O)cc1)NC(=O)[C@H](C(C)C)N(C)C(=O)[C@H](CCCNC(=N)N)NC(=O)[C@@H]1CCCN1C(=O)[C@@H](N)CCCNC(=N)N)C(=O)NCCCC(=O)O (H-RPR[NMeV]YS(Me)[GABA]-OH)
IC50 [54]: 0.2 µM

CC(C)(C)OC(=O)N[C@@H](Cc1ccccc1)C(=O)NCCBr
IC50 [1]: > 100 µM
